Measured values published in ChEMBL document CHEMBL4428030, “Design and Synthesis of Structure-Simplified Derivatives of Gonytolide for the Promotion of Innate Immune Responses” (J Nat Prod, 2016).
Activity calls are given as the source filed them. No cut-off for these calls is given here.

Experiments:
Drosophila [1] = test: Stimulation of innate immune response in Drosophila third-instar larvae assessed as DAP-type peptidoglycans-mediated Dpt-LacZ activation at 1 to 10 ug/ml after 12 hrs by beta-galactosidase reporter gene assay; type: functional, organism-based
Outline: (§1)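 Opened third-instar Dpt-lacZ larvae cultured whole in Schneider's medium with 20% FBS and 1% antibiotics/antimycotics, 25 °C, six larvae per condition as replicates. Compound added from DMSO together with 100 ng/mL E. coli peptidoglycan for 12 h. Each larva sonicated in phosphate buffer (60 mM Na2HPO4, 40 mM NaH2PO4, 10 mM KCl, 1 mM MgCl2) and spun 10000g, 4 °C, 10 min. Supernatant β-galactosidase normalized to total protein.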

Drosophila [2] = test: Stimulation of innate immune response in Drosophila third-instar larvae assessed as DAP-type peptidoglycans-mediated Dpt-LacZ activation at 10 ug/ml after 12 hrs by beta-galactosidase reporter gene assay relative to control; type: functional; outline: as §1
HUVEC = test: Stimulation of innate immune response in HUVEC assessed as increase in TNFalpha-stimulated IL-8 production at 10 ug/ml preincubated for 3 hrs followed by TNFalpha stimulation measured after 12 hrs by ELISA; type: functional, cell-based; details: Homo sapiens
Outline: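 HUVECs grown in EGM-2 at 37 °C, 5% CO2. Cells preincubated ±compound for 3 h, then given 11 μL of 10 ng/mL hTNF-α (stock added to 100 μL well). Supernatants collected after a further 12 h for ELISA.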

[3] = Cytotoxicity against Drosophila melanogaster S2 cells assessed as reduction in cell viability at 10 ug/ml by WST8 assay; type: cell-based
Outline: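 S2 cells kept at 25 °C in Schneider's medium with 10% FBS and 1% antibiotics/antimycotics. Viability read by colorimetric WST-8 conversion.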

Drosophila [4] = test: Stimulation of innate immune response in Drosophila third-instar larvae assessed as DAP-type peptidoglycans-mediated Dpt-LacZ activation at 10 ug/ml after 12 hrs by beta-galactosidase reporter gene assay; type: functional, organism-based; outline: as §1

SMILES	Activity (Drosophila [1])	fold change (FC) (Drosophila [2])	Activity (HUVEC)	Activity [3]	Activity (Drosophila [4])
COC(=O)[C@]1([C@@H]2CCC(=O)O2)CC(=O)c2c(O)cc(C)c(-c3c(C)cc(O)c4c3O[C@@](C(=O)OC)([C@@H]3CCC(=O)O3)CC4=O)c2O1	Dose-dependent effect	>3	Active	–	–
COc1cc(C)c(-c2c(C)cc(OC)c3c(=O)cc(CCCCOC(C)=O)oc23)c2oc(CCCCOC(C)=O)cc(=O)c12	–	–	–	Non-Toxic	Active
COc1cc(C)c(-c2c(C)cc(OC)c3c(=O)cc(CCCCO)oc23)c2oc(CCCCO)cc(=O)c12	inactive	–	–	–	–
COc1ccc(-c2cc(=O)c3c(OC)cc(C)c(-c4c(C)cc(OC)c5c(=O)cc(-c6ccc(OC)cc6)oc45)c3o2)cc1	–	–	Active	Non-Toxic	Active
COC(=O)CCCc1cc(=O)c2c(OC)cc(C)c(-c3c(C)cc(OC)c4c(=O)cc(CCCC(=O)OC)oc34)c2o1	–	–	Active	Non-Toxic	Active
